# Assay outcomes: PubChem BioAssay, several laboratories
# Diaphorase inh: counter-screen for diaphorase-based assays: diaphorase inhibitors and chemical oxidizers; actives 0.69% (n = 190,000); AID 1217; inhibition, % at 20 µM; diaphorase resazurin-to-resorufin fluorescence, NADH, 16 min; bacterial (C. kluyveri) enzyme, not human;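 active = primary screen inhibition at 20 µM above a set limit, cut at about 50% in these data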;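 also: plate controls were DMSO with full reaction for no effect and wells lacking NADH for full effect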
#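 System: Diaphorase enzyme from Clostridium kluyveri | Amount: Enzyme working solution with 0.14 U/mL diaphorase | Benchmarks: No-NADH positive control and DMSO neutral control | Signal: Fluorescence of resorufin formed from resazurin, Ex 544/Em 590 nm | Schedule: 16-min room-temperature incubation before reading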
# PMI act hi M6P: activators of human phosphomannose isomerase at near-saturating mannose 6-phosphate | P34949 | coupled PMI enzyme assay, resazurin fluorescence, 20 min; active compounds read high; 1 = untreated enzyme, 0 = substrate-free blank | activation factor at 20 µM | actives 0.34% (n = 190,000);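 active = activation factor of 2 or more at 20 µM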
# Target sequence (P34949 whole entry, looked up): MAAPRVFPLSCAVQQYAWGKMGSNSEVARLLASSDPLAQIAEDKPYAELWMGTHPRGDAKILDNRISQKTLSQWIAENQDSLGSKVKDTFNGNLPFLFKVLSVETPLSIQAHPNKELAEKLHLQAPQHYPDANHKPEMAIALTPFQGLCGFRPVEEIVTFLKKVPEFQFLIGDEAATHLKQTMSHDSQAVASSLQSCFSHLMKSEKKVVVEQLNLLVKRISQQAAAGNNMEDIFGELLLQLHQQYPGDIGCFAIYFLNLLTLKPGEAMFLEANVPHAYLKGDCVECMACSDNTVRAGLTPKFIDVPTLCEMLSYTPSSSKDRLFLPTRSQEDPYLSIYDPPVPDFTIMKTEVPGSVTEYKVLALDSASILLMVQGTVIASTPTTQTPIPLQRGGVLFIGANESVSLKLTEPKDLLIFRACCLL
#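 Test system: human phosphomannose isomerase with PGI, G6PDH, diaphorase coupling enzymes; Amount: PMI at 15 ng/mL final; Reagent: Mannose-6-phosphate 1.0 mM (near-saturating) plus 0.22 mM NADP+; Timing: 20 min, room temperature; Technique: resorufin fluorescence at Ex 544/Em 590 nm; Dosing: 20 µM single dose.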
# Diaphorase act: activates diaphorase or chemically reduces, flagging diaphorase assay artifacts | activation factor at 20 µM | Diaphorase/resazurin coupled assay, resorufin fluorescence, 16 min; active compounds read high; 1 = vehicle wells, 0 = NADH-free wells | actives 0.005% (n = 190,000);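 active = diaphorase activity raised at least twofold by the compound at 20 µM; inactive = activation factor below 2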
#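 Test system: Clostridium kluyveri diaphorase, purified enzyme; input: enzyme 0.07 U/mL final; buffer or medium: 50 mM HEPES pH 7.4 with 4.542 mM MgCl2, 0.005% Tween 20; also added: 0.114 mM NADH and 0.1 mM resazurin, final amounts; schedule: 16 min enzyme reaction, ambient temperature; technique: fluorescence of resorufin, 544 nm excitation, 590 nm emission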
# PMI act: activators of human phosphomannose isomerase; P34949; purified human PMI, coupled resazurin fluorescence, 20 min; active compounds read high; 1 = vehicle control, 0 substrate-free wells; activation factor at 20 µM; actives 0.005% (n = 190,000); AID 1214;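 active = activation factor of 2 or more at 20 µM, relative to plate controls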
# ROMK primary: modulators of human ROMK potassium channel; Tet-inducible ROMK, thallium flux fluorescence; actives lie on both sides; B-score at 10 µM; actives 2% (n = 130,000);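 active = signal ratio slope over the read window, or its plate-corrected B-score, at least 3 SD from the plate mean, either direction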;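 also: B-score of the F/F0 ratio slope over 7 to 12 s after thallium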
# G6PDH counter: inhibits Leuconostoc G6PDH, flagging false hits in G6PDH-based assays | Purified L. mesenteroides G6PDH, diaphorase/resazurin coupled fluorescence, 45 min | inhibition, % at 5 µM | actives 0.12% (n = 200,000) | AID 1020; in the data active = inhibition above about 50%
# The depositor's hits bear a star; / = no result shown. Most compounds without a hit are left out; they make up all but 2.2% or so of the library.
SMILES,Diaphorase inh,PMI act hi M6P,Diaphorase act,PMI act,ROMK primary,G6PDH counter
Cc1cc(-c2csc(N)n2)c(C)n1CCc1ccccc1,19,2*,0.8,1.7,/,2
C/C(=N\N=C\c1ccc(N(C)C)cc1)c1cccc([N+](=O)[O-])c1,12,2.3*,0.9,1.6,-0.0079,-18
O=C(COc1ccc(Cl)cc1Cl)NC(=S)Nc1ccccc1C(=O)O,53*,0.9,0.5,0.9,2.6,8
CCN1CC=C2C(C#N)=C(N)C(C#N)(C#N)C(c3cc(Cl)ccc3Cl)C2C1 (centres undefined),36,0.6,0.6,0.8,-4.8*,14
CCOC(=O)c1cn(-c2c(Cl)cccc2Cl)c2cc(Cl)c([N+](=O)[O-])cc2c1=O,52*,1.1,0.5,1.1,-1.5,0
Cc1ccc(NC2=C/C(=N/S(=O)(=O)c3cccs3)c3ccccc3C2=O)cc1,16,0.5,0.8,1,/,50*
Oc1ccc2[nH]ccc2c1,25,0.6,0.7,0.9,/,56*
O=C(CSc1ccccc1C(=O)O)NCc1ccc(Cl)cc1,6,1,0.9,1.1,0.94,-3
Cc1ccc(-c2nnn(C/C(N)=N/O)n2)cc1,/,/,/,/,-1,4
COc1cc(CN2CCN(C(=O)CC(C)C)CC2)cc(OC)c1O,39,0.4,0.6,1.1,/,53*
COc1ccccc1N1CCN(Cc2ccc(O)c3ncccc23)CC1,57*,0.4,0.4,0.4,-2.7,29
COC(=O)CC/C(O)=C1\C(=O)CC(C)(C)CC1=NCc1nc2ccccc2[nH]1,10,1.1,0.9,1,0.83,6
Cn1c(O)c(N=NC(=O)Cn2c(C(F)(F)F)nc3ccccc32)c2ccccc21,14,0.9,0.9,1,-0.24,3
Cc1cc(=S)cc(C)n1CCCO,11,2*,0.9,1.4,/,-3
N#Cc1c(NC(=O)CSc2ncnc3sccc23)oc(-c2ccco2)c1-c1ccco1,60*,0.9,0.4,1.3,0.2,19
O=C(Cn1c(NCCO)nc2ccccc21)N1CCN(Cc2ccccc2)CC1,8,1,0.9,1,0.083,4
COc1ccc(N(C(=O)Cc2cccs2)C(C(=O)NC2CCCCC2)c2cccn2C)cc1OC (centres undefined),8,0.8,0.9,1,-3.9*,2
Cc1c(-c2ccccc2)oc2c(C(=O)OCC(=O)Nc3ccc(C(N)=O)cc3)cccc2c1=O,25,0.8,0.7,0.9,/,0
CCc1ccc(N2CSC3=C(C#N)C(c4cccs4)CC(=O)N3C2)cc1 (centres undefined),34,1.7,0.7,1.2,-1.1,-14
O=C(Nc1ccccc1N1CCCC1)c1ccc([N+](=O)[O-])cc1Cl,-6,1,1.1,1.1,-0.063,5
O=C(N/C(=C\c1cccc([N+](=O)[O-])c1)C(=O)N1CCOCC1)c1ccc([N+](=O)[O-])cc1,33,0.9,0.7,0.9,-0.21,14
Cc1ccc(NC(=O)c2cc([N+](=O)[O-])ccc2NCc2cccnc2)cc1Cl,9,0.9,0.9,1,/,-1
Cc1ccc(C(=O)NC(=S)NNC(=O)CCN2CCOCC2)cc1,67*,0.5,0.3,0.6,0.35,-7
O=C(c1ccc(Cl)cc1)c1c[nH]c(C(=O)NNc2ccccc2)c1,15,2.1*,0.9,1.7,-0.36,-2
Cc1cnccc1CN(C)Cc1cn(C)nc1-c1ccc(Oc2ccccc2)cc1,13,0.9,0.9,0.9,1.6,9
SMILES,Diaphorase inh,PMI act hi M6P,Diaphorase act,PMI act,ROMK primary,G6PDH counter
CCCCCCCCNc1ncnc2ccccc12,7,1,0.9,0.9,-0.99,6
CCOC(=O)c1sc2nc(-c3ccco3)c3c(c2c1N)CC(C)(C)OC3,13,0.9,0.9,1,/,5
N#Cc1c(N)sc(=S)c2c1CCN(Cc1ccccc1)C2,82*,1.5,0.2,0.9,/,-45
COc1c(Cl)cc(Cl)cc1CNc1ccc(S(N)(=O)=O)cc1,5,1,0.9,1,2,0
CCN(CC)c1ccc2ccc(=O)oc2c1,-2,1,1,1,-0.19,9
O=[N+]([O-])C1=CC=C2C(=NC3(CCCCC3)N2O)C1=NC1CCCCC1,83*,0.2,0.2,0.1,-0.25,26
O=C(CCN1C(=O)C2C3C=CC(C3)C2C1=O)N1CCN(c2ccc(F)cc2)CC1 (centres undefined),10,1,0.9,0.9,/,-1
CC(C)CCSc1cc(NCCO)c([N+](=O)[O-])c2nonc12,80*,0.2,0.2,0.1,0.56,12
CCOc1ccc(-c2nnc3ccc(SCC(=O)N4CCCCC4)nn23)cc1,27,0.9,0.7,0.9,/,-33
Cc1ccc(S(=O)(=O)/N=C2/C=C(Sc3ncn[nH]3)C(=O)c3ccccc32)c(C)c1,69*,0.1,0.3,0,-1.9,37
Cc1cc(C#N)c(C)c(SCc2[nH]nc3c2C(c2ccccc2)C(C#N)=C(N)O3)n1 (centres undefined),54*,0.7,0.5,0.9,0.28,1
CCc1ccc(NC(=O)C(CC)c2ccccc2)cc1 (centres undefined),6,1.2,0.9,1.1,0.54,5
O=C(OCc1nnc(-c2ccc(Cl)cc2)o1)C12CC3CC(CC(O)(C3)C1)C2,-10,1,1.1,1,0.067,2
O=C(O)CNC(=O)c1ccccc1Br,-8,1,1.1,1.1,0.45,7
CC(C)N1C(=O)/C(=C\c2nc3ccccc3c(=O)[nH]2)c2ccccc21,56*,1,0.4,1.1,-2.8,-2
O=C(O)c1ccccc1C(=O)NNc1ccc(F)cc1F,19,2.5*,0.8,1.6,/,0
CC(=O)N1CCC2(CC1)NC(=O)N(c1ccccc1)N2,22,2.4*,0.8,1.6,/,11
CC(/C=N/n1c(-c2ccc(Cl)cc2)n[nH]c1=S)=C\c1ccco1,53*,0.7,0.5,0.7,/,-25
Cn1c(N)c(Sc2ccc(F)cc2)c(=O)n(C)c1=O,4,1,1,1.1,0.94,4
NC(=O)C1(N2CCCCC2)CCN(C(=S)Nc2ccc(F)c(Cl)c2)CC1,-6,1,1.1,0.9,-0.44,9
CCN(CC#CCC1(O)c2ccccc2-c2ccccc21)CCO,10,1,0.9,0.9,/,3
O=C(O)/C(=C\c1ccc(Cl)c([N+](=O)[O-])c1)c1ccc(S(=O)(=O)N2CCCCC2)s1,61*,0.4,0.4,0.8,-0.13,8
